In ChEMBL document CHEMBL1148469, “Structural basis for the synthesis of indirubins as potent and selective inhibitors of glycogen synthase kinase-3 and cyclin-dependent kinases” (J Med Chem, 2004):

Tests used:
[1] = target: Glycogen synthase kinase-3 alpha/beta (Sus scrofa); experiment: Inhibitory activity against GSK-3-alpha/beta from porcine brain
[2] = target: Cyclin-dependent kinase 5/CDK5 activator 1 (Homo sapiens, UniProt Q00535); experiment: Inhibitory activity against Cyclin-dependent kinase 5-p35nck5a; format: protein-complex assay
Summary of the method: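 Recombinant mammalian CDK5 and p25 (truncated p35 activator), each expressed in E. coli as a GST fusion, purified on glutathione-agarose and mixed in equal amounts. IC50 from dose-response curves.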

[3] = target: Cyclin-dependent kinase 1/cyclin B (Marthasterias glacialis); experiment: Inhibitory activity against cyclin dependent kinase 1-cyclinB from starfish (Marthasterias glacialis) oocytes
[4] = target: Glycogen synthase kinase-3 alpha/beta (Sus scrofa); experiment: Inhibition of glycogen synthase kinase-3-alpha/beta (GSK-3-alpha/beta) in porcine brain relative to indirubin

Sequence of Cyclin-dependent kinase 5/CDK5 activator 1 (Q00535 whole entry, the tested form may be a part): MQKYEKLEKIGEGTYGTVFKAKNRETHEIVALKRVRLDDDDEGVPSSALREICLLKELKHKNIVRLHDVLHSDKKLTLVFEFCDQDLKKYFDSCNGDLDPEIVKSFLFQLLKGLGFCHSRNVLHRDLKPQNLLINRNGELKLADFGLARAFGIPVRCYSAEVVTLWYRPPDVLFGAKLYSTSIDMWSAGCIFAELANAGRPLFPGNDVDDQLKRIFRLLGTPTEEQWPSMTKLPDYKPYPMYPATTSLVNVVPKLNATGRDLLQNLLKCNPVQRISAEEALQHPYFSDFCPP
Sequence of Cyclin-dependent kinase 5/CDK5 activator 1 (Q15078 whole entry, further chain, the tested form may be a part): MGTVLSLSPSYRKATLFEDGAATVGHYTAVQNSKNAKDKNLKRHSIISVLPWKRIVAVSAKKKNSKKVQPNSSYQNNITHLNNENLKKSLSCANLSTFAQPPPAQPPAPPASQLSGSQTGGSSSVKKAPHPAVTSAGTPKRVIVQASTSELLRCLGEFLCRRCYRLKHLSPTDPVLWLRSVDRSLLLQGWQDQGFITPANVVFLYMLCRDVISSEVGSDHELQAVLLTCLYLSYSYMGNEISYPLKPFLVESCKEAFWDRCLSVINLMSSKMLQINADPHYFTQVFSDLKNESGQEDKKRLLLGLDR

SMILES	IC50 [1] [µM]	IC50 [2] [nM]	IC50 [3] [µM]	IC50 [4] [µM]
Cn1c(O)c(-c2[nH]c3ccccc3c2N=O)c2ccc(Br)cc21	> 100	> 100000	92	–
Cn1c(O)c(-c2[nH]c3ccccc3c2N=O)c2ccccc21	–	> 100000	73	–
CC(=O)O/N=C1/C(c2c(O)[nH]c3cc(Cl)ccc23)=Nc2ccccc21	0.017	200	30	–
O=Nc1c(-c2c(O)[nH]c3ccccc23)[nH]c2cc(Br)ccc12	–	–	3	–
Cc1cc2c(C3=Nc4ccccc4C3=O)c(O)[nH]c2cc1Br	0.025	60000	30	–
O=C1C(c2c(O)[nH]c3ccc(Br)cc23)=Nc2ccccc21	–	–	–	0.055
O=Nc1c(-c2c(O)[nH]c3cc(I)ccc23)[nH]c2ccccc12	–	300	–	–
C=Cc1ccc2c(C3=Nc4ccccc4C3=O)c(O)[nH]c2c1	0.24	2400	4.2	–
Cn1c(O)c(C2=Nc3ccccc3C2=O)c2ccc(Br)cc21	> 100	> 100000	> 100	–
O=C1C(c2c(O)[nH]c3ccc(F)cc23)=Nc2ccccc21	–	–	–	0.078
CC(=O)O/N=C1/C(=C2/C(=O)Nc3cc(Cl)c(Cl)cc32)Nc2ccccc21 [INDIRUBIN 1]	0.004	100	30	–
O=C1C(c2c(O)[nH]c3cc(Br)ccc23)=Nc2cc(Br)ccc21	4.5	> 100000	> 100	–
C=Cc1ccc2c(C3=Nc4ccccc4/C3=N\OC(C)=O)c(O)[nH]c2c1	0.065	400	1.6	–
CC(=O)O/N=C1/C(c2c(O)[nH]c3ccccc23)=Nc2ccccc21	–	700	–	–
CO/N=C1/C(c2c(O)[nH]c3cc(Br)ccc23)=Nc2ccccc21	0.03	2200	3.7	–
O=C1C(c2c(O)[nH]c3cc(I)ccc23)=Nc2ccccc21	0.055	5300	1.6	–
O=C1C(c2c(O)[nH]c3ccc([N+](=O)[O-])cc23)=Nc2ccccc21	–	–	–	0.042
O=C1C(c2c(O)[nH]c3cccc(Cl)c23)=Nc2ccccc21	> 100	10000	10	–
O=Nc1c(-c2c(O)[nH]c3cc(Br)ccc23)[nH]c2cc(Br)ccc12	0.12	1300	17	–
O=C1C(c2c(O)[nH]c3ccccc23)=Nc2ccc(Br)cc21	–	–	–	0.35
CC(=O)O/N=C1/C(=C2/C(=O)Nc3cc(Br)ccc32)Nc2ccccc21 [6-BROMOINDIRUBIN-3'-ACETOXIME]	0.01	2400	63	–

SMILES	IC50 [1] [µM]	IC50 [2] [nM]	IC50 [3] [µM]	IC50 [4] [µM]
Cn1c(O)c(C2=Nc3ccccc3C2=O)c2ccccc21	–	> 100000	> 100	–
CC(=O)O/N=C1/C(=C2/C(=O)Nc3cc(Br)c(C)cc32)Nc2ccccc21	0.007	30000	31	–
O=C1C(c2c(O)[nH]c3ccc(Cl)cc23)=Nc2ccccc21	–	–	–	0.05
O=C1C(c2c(O)[nH]c3ccc(Br)cc23)=Nc2ccc(Br)cc21	–	–	–	0.25
CC(=O)O/N=C1/C(c2c(O)[nH]c3cc(F)ccc23)=Nc2ccccc21	–	300	–	–
C=Cc1ccc2c(-c3[nH]c4ccccc4c3N=O)c(O)[nH]c2c1	0.06	420	1.2	–
O=C1C(c2c(O)[nH]c3cc(Cl)ccc23)=Nc2ccccc21	0.14	> 100000	> 100	–
Cc1ccc2[nH]c(O)c(C3=Nc4ccccc4C3=O)c2c1	–	–	–	0.062
CC(=O)O/N=C1/C(c2c(O)[nH]c3cc(I)ccc23)=Nc2ccccc21	0.013	1300	2.2	–
O=C1C(c2c(O)[nH]c3cc(Cl)c(Cl)cc23)=Nc2ccccc21	0.03	60000	45	–
O=C1C(c2c(O)[nH]c3ccccc23)=Nc2cc(Br)ccc21	22	> 100000	> 100	–
O=C1C(c2c(O)[nH]c3cc(Br)c([N+](=O)[O-])cc23)=Nc2ccccc21	0.1	> 100000	> 100	–
CC(=O)O/N=C1/C(=C2/C(=O)Nc3cc(Br)c([N+](=O)[O-])cc32)Nc2ccccc21	0.006	31000	11	–
O=C1C(c2c(O)[nH]c3cc(Br)ccc23)=Nc2ccccc21	–	53000	–	–
O=Nc1c(-c2c(O)[nH]c3cc(Br)c([N+](=O)[O-])cc23)[nH]c2ccccc12	–	150	–	–
O=Nc1c(-c2c(O)[nH]c3cc(F)ccc23)[nH]c2ccccc12	0.13	150	0.32	–
O=Nc1c(-c2c(O)[nH]c3cc(Cl)ccc23)[nH]c2ccccc12	0.02	100	0.65	–
CO/N=C1/C(c2c(O)[nH]c3ccccc23)=Nc2ccccc21	–	400	–	–
Cc1cc2c(-c3[nH]c4ccccc4c3N=O)c(O)[nH]c2cc1Br	–	130	–	–
O=C1C(c2c(O)[nH]c3cc(F)ccc23)=Nc2ccccc21	–	1000	–	–
